Assay results taken from ChEMBL document CHEMBL2046324, “Synthesis and biological evaluation of 1-arylsulfonyl-5-(N-hydroxyacrylamide)indoles as potent histone deacetylase inhibitors with antitumor activity in vivo” (J Med Chem, 2012).

What was measured:
Histone deacetylase = experiment: Inhibition of HDAC in human HeLa cell nuclear extract after 30 mins by fluorescence microplate reader; format: protein assay
cells = format: functional, Hep 3B2; details: Homo sapiens, Hep3B, 48 h
MDA-MB-231 = experiment: cells; format: functional; details: Homo sapiens, MDA-MB-231, 48 h
PC-3 = experiment: cells; format: functional; details: Homo sapiens, PC-3, 48 h
A549 = experiment: Growth inhibition of human A549 cells after 48 hrs by SRB assay; format: functional
Method in brief: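 A549 cells were grown in RPMI 1640 with 10% FBS and 2 mM glutamine at 37 °C in 5% CO₂, then seeded in medium with 5% FBS. A 24 h TCA-fixed plate gave T₀. Cells were exposed to compound or DMSO for 48 h, fixed with 10% TCA and stained with 0.4% SRB; bound dye was solubilized in 10 mM Tris and read at 515 nm. GI₅₀ was the concentration halving net protein increase. At least three independent experiments.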

Histone deacetylase 1 = Histone deacetylase 1 (Homo sapiens, UniProt Q13547); experiment: Inhibition of human recombinant HDAC1 after 30 mins by fluorometric assay
Sequence of Histone deacetylase 1 (Q13547 whole entry): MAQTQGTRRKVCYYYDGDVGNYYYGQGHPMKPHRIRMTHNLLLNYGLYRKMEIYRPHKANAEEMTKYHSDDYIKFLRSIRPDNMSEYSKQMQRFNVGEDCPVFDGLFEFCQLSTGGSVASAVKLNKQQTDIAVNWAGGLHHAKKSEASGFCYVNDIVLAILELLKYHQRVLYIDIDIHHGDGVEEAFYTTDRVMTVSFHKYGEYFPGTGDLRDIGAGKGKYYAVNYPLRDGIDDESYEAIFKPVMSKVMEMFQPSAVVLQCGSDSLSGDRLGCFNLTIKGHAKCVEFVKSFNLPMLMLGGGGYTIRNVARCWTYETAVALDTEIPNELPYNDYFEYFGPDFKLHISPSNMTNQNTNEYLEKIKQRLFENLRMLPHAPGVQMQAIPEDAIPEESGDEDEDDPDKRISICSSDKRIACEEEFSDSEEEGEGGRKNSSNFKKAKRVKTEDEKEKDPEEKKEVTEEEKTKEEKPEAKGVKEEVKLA

Histone deacetylase 2 = Histone deacetylase 2 (Homo sapiens, UniProt Q92769); experiment: Inhibition of human recombinant HDAC2 after 30 mins by fluorometric assay
Sequence of Histone deacetylase 2 (Q92769 whole entry): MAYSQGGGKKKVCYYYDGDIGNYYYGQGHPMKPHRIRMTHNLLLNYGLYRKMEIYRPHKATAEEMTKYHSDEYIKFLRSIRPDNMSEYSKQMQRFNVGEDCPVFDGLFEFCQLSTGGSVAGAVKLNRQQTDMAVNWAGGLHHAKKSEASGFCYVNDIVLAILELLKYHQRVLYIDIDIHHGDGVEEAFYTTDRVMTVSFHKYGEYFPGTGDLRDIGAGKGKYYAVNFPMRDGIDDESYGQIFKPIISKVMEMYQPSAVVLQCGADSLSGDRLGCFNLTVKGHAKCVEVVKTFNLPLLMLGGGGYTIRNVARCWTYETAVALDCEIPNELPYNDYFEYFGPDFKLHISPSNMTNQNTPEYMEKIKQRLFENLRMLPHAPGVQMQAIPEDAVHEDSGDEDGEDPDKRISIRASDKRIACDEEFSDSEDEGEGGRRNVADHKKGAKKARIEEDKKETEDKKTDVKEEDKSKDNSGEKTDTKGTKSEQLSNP

[1] = target: T1, Protein deacetylase HDAC6 (Homo sapiens, UniProt Q9UBN7); experiment: Inhibition of human recombinant HDAC6 after 30 mins by fluorometric assay
T1 sequence (Q9UBN7 whole entry): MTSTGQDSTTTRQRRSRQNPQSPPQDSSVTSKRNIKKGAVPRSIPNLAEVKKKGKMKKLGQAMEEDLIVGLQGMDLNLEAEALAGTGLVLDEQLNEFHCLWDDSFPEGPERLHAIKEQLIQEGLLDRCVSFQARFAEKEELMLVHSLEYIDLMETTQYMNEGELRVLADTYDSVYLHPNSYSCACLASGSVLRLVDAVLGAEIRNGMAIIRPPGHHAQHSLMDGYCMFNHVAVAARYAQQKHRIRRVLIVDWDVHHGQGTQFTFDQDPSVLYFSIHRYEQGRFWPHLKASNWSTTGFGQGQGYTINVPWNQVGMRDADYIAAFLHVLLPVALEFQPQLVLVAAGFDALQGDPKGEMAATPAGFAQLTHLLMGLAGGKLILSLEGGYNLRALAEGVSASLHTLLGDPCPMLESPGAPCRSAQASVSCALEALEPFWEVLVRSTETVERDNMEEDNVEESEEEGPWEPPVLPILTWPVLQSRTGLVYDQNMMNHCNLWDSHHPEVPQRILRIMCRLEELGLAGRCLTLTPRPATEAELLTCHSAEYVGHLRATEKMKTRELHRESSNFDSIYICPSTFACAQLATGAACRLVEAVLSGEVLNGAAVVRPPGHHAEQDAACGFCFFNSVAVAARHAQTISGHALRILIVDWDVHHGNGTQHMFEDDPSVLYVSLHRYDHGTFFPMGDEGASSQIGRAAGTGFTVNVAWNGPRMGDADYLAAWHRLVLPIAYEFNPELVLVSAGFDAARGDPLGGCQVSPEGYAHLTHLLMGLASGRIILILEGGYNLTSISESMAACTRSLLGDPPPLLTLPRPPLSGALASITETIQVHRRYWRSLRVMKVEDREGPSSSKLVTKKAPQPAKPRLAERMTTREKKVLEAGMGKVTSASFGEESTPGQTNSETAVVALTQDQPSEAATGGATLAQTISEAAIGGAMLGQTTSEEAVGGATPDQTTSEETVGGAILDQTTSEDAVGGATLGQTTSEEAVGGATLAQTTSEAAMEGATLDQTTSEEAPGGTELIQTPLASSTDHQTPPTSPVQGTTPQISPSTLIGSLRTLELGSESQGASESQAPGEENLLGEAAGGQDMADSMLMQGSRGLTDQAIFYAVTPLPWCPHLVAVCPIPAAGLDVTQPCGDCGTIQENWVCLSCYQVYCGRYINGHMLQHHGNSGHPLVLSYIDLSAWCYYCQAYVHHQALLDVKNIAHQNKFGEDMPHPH

Homo sapiens = species: Homo sapiens; experiment: Selectivity ratio of IC50 for human HDAC1 to IC50 for human HDAC6

SMILES	IC50 (Histone deacetylase)	GI50 (MDA-MB-231)	GI50 (PC-3)	GI50 (A549; Homo sapiens, A549, 48 h)	GI50 (A549)	IC50 (Histone deacetylase 1)	IC50 (Histone deacetylase 2)	IC50 [1]	Ratio IC50 (Homo sapiens)	GI50 (cells)
O=C(/C=C/c1cn(S(=O)(=O)c2ccccc2)c2ccccc12)NO	> 1 µM	8.14 µM	5.77 µM	7.06 µM	–	–	–	–	–	8.87 µM
O=C(CCCCCCC(=O)Nc1ccccc1)NO [VORINOSTAT]	–	–	–	–	1.85 µM	–	–	–	–	–
O=C(/C=C/c1ccc2c(ccn2Cc2ccccc2)c1)NO	0.0321 µM	1.18 µM	1.23 µM	2.37 µM	–	0.0712 µM	0.381 µM	0.0404 µM	–	0.86 µM
O=C(/C=C/c1ccc2[nH]cc(S(=O)(=O)c3ccccc3)c2c1)NO	0.2752 µM	1.25 µM	1.26 µM	3.33 µM	–	–	–	–	–	1.27 µM
O=C(/C=C/c1cccc2c1ccn2S(=O)(=O)c1ccccc1)NO	0.1709 µM	4.16 µM	3.67 µM	6.7 µM	–	–	–	–	–	4.32 µM
COc1ccc(S(=O)(=O)n2ccc3cc(/C=C/C(=O)NO)ccc32)cc1	0.0068 µM	0.75 µM	0.8 µM	1.18 µM	–	0.125 µM	0.362 µM	0.0033 µM	40	0.55 µM
O=C(NO)c1ccc2c(ccn2S(=O)(=O)c2ccccc2)c1	> 1 µM	5.68 µM	7.26 µM	> 10 µM	–	–	–	–	–	> 10 µM
O=C(/C=C/c1cccc2ccn(S(=O)(=O)c3ccccc3)c12)NO	> 1 µM	7.71 µM	4.75 µM	5.5 µM	–	–	–	–	–	3.82 µM
O=C(/C=C/c1ccc2c(ccn2S(=O)(=O)c2ccc([N+](=O)[O-])cc2)c1)NO	0.0126 µM	0.75 µM	0.85 µM	1.21 µM	–	0.0699 µM	0.189 µM	0.0183 µM	–	0.56 µM
O=C(CCc1ccc2c(ccn2S(=O)(=O)c2ccccc2)c1)NO	0.4075 µM	2.21 µM	2.07 µM	4.04 µM	–	–	–	–	–	2.56 µM

Continued by falling GI50 (MDA-MB-231), values first:

IC50 (Histone deacetylase)	GI50 (MDA-MB-231)	GI50 (PC-3)	GI50 (A549; Homo sapiens, A549, 48 h)	GI50 (A549)	IC50 (Histone deacetylase 1)	IC50 (Histone deacetylase 2)	IC50 [1]	Ratio IC50 (Homo sapiens)	SMILES	GI50 (cells)
> 1 µM	4.37 µM	4.8 µM	9.07 µM	–	–	–	–	–	O=C(/C=C/c1ccc2[nH]ccc2c1)NO	3.65 µM
0.7576 µM	3.18 µM	2.32 µM	5.8 µM	–	–	–	–	–	O=C(/C=C/c1ccc2c(ccn2C(=O)c2ccccc2)c1)NO	2.4 µM
0.254 µM	2.41 µM	2.4 µM	5.3 µM	–	–	–	–	–	O=C(/C=C/c1ccc2ccn(S(=O)(=O)c3ccccc3)c2c1)NO	2.12 µM
0.1865 µM	1.73 µM	1.54 µM	2.85 µM	–	–	–	–	–	O=C(/C=C/c1ccc2c(ccn2-c2ccccc2)c1)NO	1.32 µM
0.0168 µM	0.66 µM	0.39 µM	0.75 µM	–	0.0332 µM	0.199 µM	0.0592 µM	–	O=C(/C=C/c1ccc2c(ccn2S(=O)(=O)c2ccc(F)cc2)c1)NO	0.64 µM
0.0097 µM	0.37 µM	0.93 µM	0.56 µM	–	0.0181 µM	0.0023 µM	0.0454 µM	–	COc1ccc(S(=O)(=O)n2ccc3cc(/C=C/C(=O)NO)ccc32)cc1OC	0.36 µM
